Most compounds without a hit are left out; they make up all but 3% or so of the library.
NSD2 HMT inh = NSD2 (human) methyltransferase inhibition. AID 743445. NSD2 peptide methylation, AlphaScreen, 120 min. inhibition, % at 12.5 µM. O96028. 0.54% of 310,000 active; in the data active means inhibition above about 50%
Target sequence (O96028 whole entry, looked up): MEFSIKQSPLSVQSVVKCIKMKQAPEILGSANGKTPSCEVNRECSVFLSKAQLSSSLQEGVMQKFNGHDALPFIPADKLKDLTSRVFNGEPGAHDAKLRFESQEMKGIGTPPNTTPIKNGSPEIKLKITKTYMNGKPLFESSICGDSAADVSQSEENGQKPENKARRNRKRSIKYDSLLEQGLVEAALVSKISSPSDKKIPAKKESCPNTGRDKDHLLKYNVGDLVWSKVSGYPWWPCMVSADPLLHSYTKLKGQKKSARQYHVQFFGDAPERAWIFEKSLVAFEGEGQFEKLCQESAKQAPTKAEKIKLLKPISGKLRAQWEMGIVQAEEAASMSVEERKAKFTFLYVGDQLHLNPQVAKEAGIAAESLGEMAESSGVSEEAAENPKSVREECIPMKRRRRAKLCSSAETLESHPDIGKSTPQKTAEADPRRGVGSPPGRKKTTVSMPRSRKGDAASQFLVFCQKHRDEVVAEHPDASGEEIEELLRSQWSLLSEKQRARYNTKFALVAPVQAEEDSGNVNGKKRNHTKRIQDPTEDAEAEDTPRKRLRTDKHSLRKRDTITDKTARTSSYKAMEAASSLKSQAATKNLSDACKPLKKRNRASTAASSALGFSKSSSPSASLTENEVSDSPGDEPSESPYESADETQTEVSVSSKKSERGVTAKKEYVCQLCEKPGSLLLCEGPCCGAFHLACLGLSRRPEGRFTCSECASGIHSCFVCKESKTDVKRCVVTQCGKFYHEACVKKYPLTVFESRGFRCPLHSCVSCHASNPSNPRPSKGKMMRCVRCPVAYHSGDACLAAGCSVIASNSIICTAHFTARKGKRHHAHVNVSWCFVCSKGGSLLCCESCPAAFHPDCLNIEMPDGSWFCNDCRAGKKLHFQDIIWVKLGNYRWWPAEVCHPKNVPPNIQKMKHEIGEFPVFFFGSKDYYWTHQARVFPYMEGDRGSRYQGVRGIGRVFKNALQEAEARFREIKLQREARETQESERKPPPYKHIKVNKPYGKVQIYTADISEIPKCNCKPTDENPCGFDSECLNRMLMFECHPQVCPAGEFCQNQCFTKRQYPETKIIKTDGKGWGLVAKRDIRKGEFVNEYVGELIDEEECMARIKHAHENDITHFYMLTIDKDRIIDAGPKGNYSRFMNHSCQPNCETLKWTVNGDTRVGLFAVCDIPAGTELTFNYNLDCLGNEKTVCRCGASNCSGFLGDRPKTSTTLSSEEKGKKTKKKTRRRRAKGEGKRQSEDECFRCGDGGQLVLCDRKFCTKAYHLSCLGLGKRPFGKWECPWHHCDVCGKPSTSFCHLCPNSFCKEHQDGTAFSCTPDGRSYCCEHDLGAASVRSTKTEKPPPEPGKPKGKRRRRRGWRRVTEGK
Casp6 inh = inhibitors of human caspase-6 | 0.53% of 350,000 active | inhibition, % at 12.5 µM | purified caspase-6, Z-VEID-R110 cleavage fluorescence | AID 686996;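 active means mean inhibition across replicates at least about 35%, with every replicate also reaching that limit, limit read from the data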;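 further: 0% = median of neutral control wells and 100% = no fluorescence left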
esBAF inh = SWI/SNF esBAF complex inhibition; mouse ES cells, Bmi1-luciferase knock-in reporter, 24 h; 100% = twice the neutral-well signal; 2% of 350,000 active; reporter increase, % at 12.5 µM; in the data active means activation above about 40%;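 further: 0% = median of the plate's neutral control wells and 100% = double that signal; a rise in the Bmi1 reporter signal indicates esBAF inhibition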
MITF act = MITF TRPM1 promoter activation in melanoma cells. AID 588334. SK-MEL-5 TRPM1-promoter luciferase, 24 h; % of positive control, neutral wells = 0. activation, % at 12.5 µM. 0.75% of 300,000 active;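 active means mean activation of at least 80% with every replicate also reaching 80%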;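 further: 0% = neutral control wells and 100% = parthenolide positive control wells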
XiGFP reactiv = reactivates the inactive X chromosome in mouse fibroblasts; XiGFP mouse fibroblasts, % GFP-positive cells imaging, 3 d; cells co-treated with 5-aza-dC sensitizer; scaled so ellipticine positive control = 100%; activation, % at 7.58 µM; 0.055% of 360,000 active;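 active means mean normalized replicate activation at least 10% and every replicate at or above 10%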;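 further: 0% = median of on-plate neutral control wells and 100% = ellipticine 6 µM median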
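Material: XiGFP fibroblasts, SV40-immortalized. Buffer or medium: DMEM plus 5-aza-dC sensitizer. Compound: single concentration per compound, delivered by pin transfer. Times: 3 days compound exposure. Controls: ellipticine 6 µM.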
Wnt bcat act = activates Wnt/beta-catenin signaling in a reporter cell assay | activator, plate reader | activation, % at 9.35 µM | 1.2% of 300,000 active | AID 743398; in the data active means activation above about 30%, passing the limit was not always enough;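 further: 0% = neutral control wells and 100% = positive control wells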
Alpha artifact = interferes with AlphaScreen signal, flagging NSD2 false positives. shares compounds with NSD2 HMT inh. AlphaScreen artifact counterscreen, preloaded methylated H4 peptide. AC35, µM (doses to about 10 µM), inactives show top-dose activity change, negative = signal loss. 9.4% of 1,500 active. AID 1053174; call rule not given here
An asterisk follows results filed as active; ? = inconclusive; nt = not tested or not shown.

SMILES	NSD2 HMT inh	Casp6 inh	esBAF inh	MITF act	XiGFP reactiv	Wnt bcat act	Alpha artifact
O=C(NCCCN1CCCC1=O)Nc1ccc(Cl)cc1Cl	50*	1	nt	6	0	4	0%
O=C(C[C@@H]1C=C[C@H](NC(=O)Cc2ccccn2)[C@H](CO)O1)NCCc1ccccc1	nt	1	nt	nt	0	nt	nt
COc1ccc(-c2csc(N(CCCN(C)C)C(=O)c3ccccc3Cl)n2)cc1	58*	-28	-1	8	0	-3	-6%
CN(C)c1cccc2c1C(=O)c1ccccc1C2=O	60*	5	nt	-4	0	-2	2.2µM*
CCCCn1c(NC(=O)c2ccc(Br)o2)c(S(=O)(=O)c2ccccc2)c2nc3ccccc3nc21	104*	nt	-11	-8	nt	nt	1%
CNC[C@H]1Oc2ncc(Br)cc2C(=O)N([C@H](C)CO)C[C@H]1C	nt	3	1	nt	0	nt	nt
N#Cc1ccccc1OCC(=O)OCC(=O)N1CCN(C(=O)c2ccco2)CC1	57*	-1	nt	-13	0	-2	-3%
CCCCn1c(=O)[nH]c2nc3cc(N)ccc3nc2c1=O	110*	-1	nt	36	0	0	1%
COc1cccc2c1C(=N)c1c(O)c3c(c(O)c1C2=O)CC(O)(C(C)=O)CC3OC1CC(N)C(O)C(C)O1 (configuration not stated)	56*	nt	nt	nt	nt	nt	8.5µM*
COc1ccc(C=C(c2nc3ccccc3s2)c2nc3ccccc3s2)cc1O	59*	nt	nt	-11	nt	nt	-10%
COc1ccc(C[C@@H]2CCc3cnnn3COC[C@@H](Cc3ccccc3)NC2=O)cc1	nt	6	nt	nt	0	nt	nt
C[C@H](CO)N1C[C@H](C)[C@@H](CN(C)Cc2ccncc2)Oc2ncc(C#Cc3ccncc3)cc2C1=O	nt	nt	2	nt	0	nt	nt
Cc1nn(-c2ccccn2)c2c1-c1nc(N3CCOCC3)ncc1CC2	-1	nt	nt	16	nt	nt	nt
Cc1ccccc1CN1CCN(C(=O)c2ccco2)CC1	56*	-2	12	23	0	20	-5%
O=C(C1CCCCC1)N1CC2(C1)[C@H](c1ccccc1)[C@H](CO)N2Cc1nccs1	nt	0	nt	nt	0	nt	nt
Cn1ccsc1=NC(=O)c1ccccc1F	4	-5	-2	18	0	nt	nt
CCOc1ccc(-c2nnc(SCc3nc4ccccc4[nH]3)n2N)cc1	72*	nt	13	-1	nt	1	-4%
Cc1c(-c2cccc(Cl)c2)nc2ccccc2c1C(=O)OC/C(O)=C(\C#N)c1nc2ccccc2[nH]1	56*	3	-7	-5	0	-2	-9%
CCOC(=O)CC(NS(=O)(=O)c1ccc2[nH]cc(C(=O)O)c(=O)c2c1)c1ccc(OCC)c(OC)c1 (configuration not stated)	68*	54*	-5	5	0	-1	-1%
COC(=O)c1ccc(-c2ccc(C(c3c(C)[nH][nH]c3=O)c3c(C)[nH][nH]c3=O)o2)cc1	53*	40*	-63	-44	0	-5	-1%
O=C(/C=C/c1ccco1)N(c1ccccn1)c1ccccn1	77*	54*	nt	-1	0	-1	-1%
O=[N+]([O-])c1cccnc1NCCc1c[nH]c2ccccc12	1	-4	?	64	0	30	nt
O=C(O)CCCCCn1c(SCC(=O)c2ccc(O)c(O)c2)nc2ccsc2c1=O	91*	nt	nt	11	0	-4	-14%
COCC(=O)N1CCC2(CC1)CN(S(C)(=O)=O)[C@@H](CO)c1c2c2ccc(OC)cc2n1C	nt	nt	nt	nt	0	nt	nt
O=C(Nc1ccccc1)N1CC(=O)N2[C@H](CO)[C@@H](c3ccc(-c4ccc(F)cc4)cc3)[C@@H]2C1	nt	nt	nt	nt	0	nt	nt
O=C(NCC[C@@H]1CC[C@H](NC(=O)C2CC2)[C@H](CO)O1)c1ccc(F)cc1	nt	-2	3	nt	0	nt	nt
CCc1ccc(S(=O)(=O)/N=C2\C=C(Nc3cccc(C(=O)O)c3)C(=O)c3ccccc32)cc1	132*	100*	9	-23	0	9	9.3µM*

Screening data deposited in PubChem BioAssay by Broad Institute.
